ChEMBL document CHEMBL1165950, “Design and synthesis of new potent anticancer pyrazoles with high FLT3 kinase inhibitory selectivity” (Bioorg Med Chem, 2010)

Legend:
Format in all cases: functional
SF-539 = assay: Cytotoxicity against human SF539 cells assessed as cell growth at 100 nM after 48 hrs by sulforhodamine B assay; conditions: SF-539, 48 h, read-out: Activity
M14 = assay: Cytotoxicity against human M14 cells assessed as cell growth at 100 nM after 48 hrs by sulforhodamine B assay; conditions: M14, 48 h, read-out: Activity
DU-145 = assay: Cytotoxicity against human DU145 cells assessed as cell growth at 0.001 uM after 48 hrs by sulforhodamine B assay; conditions: DU-145, 48 h, read-out: Activity
K562 = assay: Cytotoxicity against human K562 cells assessed as cell growth at 0.01 uM after 48 hrs by sulforhodamine B assay; conditions: K562, 48 h, read-out: Activity
786-0 [1] = assay: Cytotoxicity against human 786-0 cells assessed as cell growth at 100 nM after 48 hrs by sulforhodamine B assay; conditions: 786-0, 48 h, read-out: Activity
How it was run: (§1)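 NCI-60 five-dose screen. Cells were grown in RPMI 1640 with 5% FBS and 2 mM L-glutamine, plated at 5000–40,000 cells/well and preincubated for 24 h. Time-zero plates were TCA-fixed. DMSO-solubilized drug was added at five concentrations (10-fold or ½-log serial dilutions) for 48 h at 37 °C, 5% CO2. Cells were TCA-fixed, stained with 0.4% SRB and read at 515 nm. Percent growth used time-zero, control and test absorbances.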

T47D = assay: Cytotoxicity against human T47D cells assessed as cell growth at 100 nM after 48 hrs by sulforhodamine B assay; conditions: read-out: Activity
UACC-62 = assay: Cytotoxicity against human UACC62 cells assessed as cell growth at 10 uM; conditions: read-out: Activity
How it was run: (§2)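 NCI-60 screen: cells grown in RPMI 1640 with 5% FBS and 2 mM L-glutamine, plated at 5000–40,000 cells/well according to doubling time, and preincubated 24 h at 37 °C, 5% CO2. The single 10 µM dose (DMSO stock) was added, then incubated 48 h. Cells were TCA-fixed and stained with 0.4% SRB, read at 515 nm, and growth % calculated against time-zero and control plates.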

OVCAR-5 [2] = assay: Cytotoxicity against human OVCAR5 cells assessed as cell growth at 10 uM; conditions: read-out: Activity; how it was run: as §2
786-0 [3] = assay: Cytotoxicity against human 786-0 cells assessed as cell growth at 10 uM; conditions: read-out: Activity
How it was run: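 Single-dose NCI-60 screen at 10 µM. Cells were grown in RPMI 1640 with 5% FBS and 2 mM L-glutamine, then treated for 48 h at 37 °C. Protein was measured by SRB staining with absorbance at 515 nm. Percentage growth was recorded, and inhibition percentage was calculated as 100 minus growth percentage.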

PC-3 [4] = assay: Cytotoxicity against human PC3 cells assessed as cell growth at 10 uM; conditions: read-out: Activity; how it was run: as §2
MDA-MB-468 = assay: Cytotoxicity against human MDA-MB-468 cells assessed as cell growth at 10 uM; conditions: read-out: Activity; how it was run: as §2
HT-29 = assay: Cytotoxicity against human HT-29 cells assessed as cell growth at 1 uM after 48 hrs by sulforhodamine B assay; conditions: HT-29, 48 h, read-out: Activity
KM12 = assay: Cytotoxicity against human KM12 cells assessed as cell growth at 1 uM after 48 hrs by sulforhodamine B assay; conditions: KM12, 48 h, read-out: Activity
MOLT-4 = assay: Cytotoxicity against human MOLT4 cells assessed as cell growth at 0.01 uM after 48 hrs by sulforhodamine B assay; conditions: MOLT-4, 48 h, read-out: Activity
HOP-92 = assay: Cytotoxicity against human HOP92 cells assessed as cell growth at 0.01 uM after 48 hrs by sulforhodamine B assay; conditions: HOP-92, 48 h, read-out: Activity
UACC-257 = assay: Cytotoxicity against human UACC257 cells assessed as cell growth at 1 uM after 48 hrs by sulforhodamine B assay; conditions: UACC-257, 48 h, read-out: Activity
SK-MEL-5 [5] = assay: Cytotoxicity against human SK-MEL-5 cells assessed as cell growth at 0.01 uM after 48 hrs by sulforhodamine B assay; conditions: SK-MEL-5, 48 h, read-out: Activity
OVCAR-4 = assay: Cytotoxicity against human OVCAR4 cells assessed as cell growth at 0.01 uM after 48 hrs by sulforhodamine B assay; conditions: OVCAR-4, 48 h, read-out: Activity
OVCAR-5 [6] = assay: Cytotoxicity against human OVCAR5 cells assessed as cell growth at 0.01 uM after 48 hrs by sulforhodamine B assay; conditions: OVCAR-5, 48 h, read-out: Activity
OVCAR-3 = assay: Cytotoxicity against human OVCAR-3 cells assessed as cell growth at 0.001 uM after 48 hrs by sulforhodamine B assay; conditions: OVCAR-3, 48 h, read-out: Activity
A498 = assay: Cytotoxicity against human A498 cells assessed as cell growth at 0.001 uM after 48 hrs by sulforhodamine B assay; conditions: A498, 48 h, read-out: Activity; how it was run: as §1
UO-31 = assay: Cytotoxicity against human UO31 cells assessed as cell growth at 0.001 uM after 48 hrs by sulforhodamine B assay; conditions: UO-31, 48 h, read-out: Activity
PC-3 [7] = assay: Cytotoxicity against human PC3 cells assessed as cell growth at 0.001 uM after 48 hrs by sulforhodamine B assay; conditions: PC-3, 48 h, read-out: Activity
SNB-75 = assay: Growth inhibition of human SNB75 cells after 48 hrs by sulforhodamine B assay; conditions: SNB-75, 48 h; for CC50: read-out: LC50 (the source's name)
How it was run: (§3)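 NCI 60-cell screen, five-dose mode. Cells grown in RPMI 1640 with 5% FBS and 2 mM L-glutamine and plated at 5000-40,000 cells/well according to doubling time. After 24 h preincubation, a Tz plate was TCA-fixed. Five concentrations (10-fold or 1/2 log dilutions) were applied for 48 h at 37 °C. SRB staining read at 515 nm. IC50 taken from [(Ti-Tz)/(C-Tz)]×100 = 50.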

NCI/ADR-RES = assay: Growth inhibition of human NCI/ADR-RES cells after 48 hrs by sulforhodamine B assay; conditions: for CC50: read-out: LC50 (the source's name); how it was run: as §3
A549 = assay: Cytotoxicity against human A549 cells assessed as cell growth at 100 nM after 48 hrs by sulforhodamine B assay; conditions: A549, 48 h, read-out: Activity; how it was run: as §1
HOP-62 = assay: Cytotoxicity against human HOP62 cells assessed as cell growth at 100 nM after 48 hrs by sulforhodamine B assay; conditions: HOP-62, 48 h, read-out: Activity
SR = assay: Cytotoxicity against human SR cells assessed as cell growth at 10 uM after 48 hrs by sulforhodamine B assay; conditions: read-out: Activity
HCT-15 = assay: Cytotoxicity against human HCT15 cells assessed as cell growth at 10 uM after 48 hrs by sulforhodamine B assay; conditions: HCT-15, 48 h, read-out: Activity
SK-MEL-5 [8] = assay: Cytotoxicity against human SK-MEL-5 cells assessed as cell growth at 10 uM after 48 hrs by sulforhodamine B assay; conditions: SK-MEL-5, 48 h, read-out: Activity
SN12C = assay: Cytotoxicity against human SN12C cells assessed as cell growth at 10 uM after 48 hrs by sulforhodamine B assay; conditions: read-out: Activity

SMILES | growth at 0.1 µM (SF-539) | growth at 0.1 µM (M14) | growth at 0.001 µM (DU-145) | growth at 0.01 µM (K562) | growth at 0.1 µM (786-0 [1]) | growth at 0.1 µM (T47D) | growth at 10 µM (UACC-62) | growth at 10 µM (OVCAR-5 [2]) | growth at 10 µM (786-0 [3]) | growth at 10 µM (PC-3 [4]) | growth at 10 µM (MDA-MB-468) | growth at 1 µM (HT-29) | growth at 1 µM (KM12) | growth at 0.01 µM (MOLT-4) | growth at 0.01 µM (HOP-92) | growth at 1 µM (UACC-257) | growth at 0.01 µM (SK-MEL-5 [5]) | growth at 0.01 µM (OVCAR-4) | growth at 0.01 µM (OVCAR-5 [6]) | growth at 0.001 µM (OVCAR-3) | further results
COc1cc(C)cc(-c2nn(CC#N)cc2-c2ccc(-c3cccc(C(C)=O)c3)nc2)c1 | 78% | 58% | 110% | 80% | 92% | 81% | 27.2% | 91.3% | 18% | 31.5% | -30.5% | 4% | 4% | 100% | 80% | 34% | 91% | 97% | 68% | 102% | growth at 0.001 µM (A498): 76%; growth at 0.001 µM (UO-31): 86%; growth at 0.001 µM (PC-3 [7]): 94%; GI50 (SNB-75): 1.96 µM; TGI (SNB-75): 6.24 µM; CC50 (SNB-75): > 100 µM; GI50 (NCI/ADR-RES): 1.31 µM; TGI (NCI/ADR-RES): 6.06 µM; CC50 (NCI/ADR-RES): > 100 µM; growth at 0.1 µM (A549): 91%; growth at 0.1 µM (HOP-62): 82%; growth at 10 µM (SR): 28%; growth at 10 µM (HCT-15): 3%; growth at 10 µM (SK-MEL-5 [8]): -75%; growth at 10 µM (SN12C): 18%
COc1cc(C)cc(-c2nn(CC#N)cc2-c2ccnc(-c3ccc(N(C)C)cc3)c2)c1 | -31% | -12% | 103% | 61% | 22% | 24% | 19.1% | 55.9% | 5.8% | 31.6% | -48.4% | -29% | -37% | 93% | 93% | 48% | 104% | 98% | 93% | 106% | growth at 0.001 µM (A498): 91%; growth at 0.001 µM (UO-31): 90%; growth at 0.001 µM (PC-3 [7]): 97%; GI50 (SNB-75): 0.286 µM; TGI (SNB-75): 0.848 µM; CC50 (SNB-75): > 100 µM; GI50 (NCI/ADR-RES): 0.253 µM; TGI (NCI/ADR-RES): 0.655 µM; CC50 (NCI/ADR-RES): > 100 µM; growth at 0.1 µM (A549): 36%; growth at 0.1 µM (HOP-62): 16%; growth at 10 µM (SR): 8%; growth at 10 µM (HCT-15): -20%; growth at 10 µM (SK-MEL-5 [8]): -66%; growth at 10 µM (SN12C): -8%
COc1cc(C)cc(-c2c(-c3ccnc(-c4ccc(C(C)=O)cc4)c3)cnn2CC#N)c1 | 92% | 79% | 109% | 80% | 88% | 87% | 49.6% | 95% | 67.2% | 77.3% | 26% | 7% | 9% | 99% | 69% | 38% | 94% | 101% | 70% | 103% | growth at 0.001 µM (A498): 74%; growth at 0.001 µM (UO-31): 88%; growth at 0.001 µM (PC-3 [7]): 101%; GI50 (SNB-75): 2.08 µM; CC50 (SNB-75): > 100 µM; GI50 (NCI/ADR-RES): 2.87 µM; TGI (NCI/ADR-RES): > 100 µM; CC50 (NCI/ADR-RES): > 100 µM; growth at 0.1 µM (A549): 83%; growth at 0.1 µM (HOP-62): 84%; growth at 10 µM (SR): 28%; growth at 10 µM (HCT-15): 12%; growth at 10 µM (SK-MEL-5 [8]): -35%; growth at 10 µM (SN12C): 34%
COc1cc(C)cc(-c2c(-c3ccnc(-c4ccc(N(C)C)cc4)c3)cnn2CC#N)c1 | -29% | -16% | 102% | 34% | 6% | 44% | 20.3% | 77.7% | -1.5% | 27.6% | -23.1% | -51% | -43% | 81% | -9% | 29% | 19% | 77% | 73% | 98% | growth at 0.001 µM (A498): 94%; growth at 0.001 µM (UO-31): 83%; growth at 0.001 µM (PC-3 [7]): 101%; GI50 (SNB-75): 0.0694 µM; TGI (SNB-75): > 100 µM; CC50 (SNB-75): > 100 µM; GI50 (NCI/ADR-RES): 0.0479 µM; TGI (NCI/ADR-RES): > 100 µM; CC50 (NCI/ADR-RES): > 100 µM; growth at 0.1 µM (A549): 10%; growth at 0.1 µM (HOP-62): 33%; growth at 10 µM (SR): -38%; growth at 10 µM (HCT-15): 9%; growth at 10 µM (SK-MEL-5 [8]): -39%; growth at 10 µM (SN12C): 16%
Cc1cc(O)cc(-c2nn(CC#N)cc2-c2ccnc(-c3ccc(N(C)C)cc3)c2)c1 | 91% | 82% | 103% | 101% | 91% | 82% | 25.1% | 111% | 26.2% | 40.4% | -13.9% | 24% | -9% | 96% | 85% | 31% | 90% | 108% | 91% | 105% | growth at 0.001 µM (A498): 101%; growth at 0.001 µM (UO-31): 89%; growth at 0.001 µM (PC-3 [7]): 105%; GI50 (SNB-75): 1.86 µM; TGI (SNB-75): 5.94 µM; CC50 (SNB-75): > 100 µM; GI50 (NCI/ADR-RES): 2.54 µM; TGI (NCI/ADR-RES): 7.93 µM; CC50 (NCI/ADR-RES): > 100 µM; growth at 0.1 µM (A549): 95%; growth at 0.1 µM (HOP-62): 80%; growth at 10 µM (SR): 4%; growth at 10 µM (HCT-15): -39%; growth at 10 µM (SK-MEL-5 [8]): -93%; growth at 10 µM (SN12C): -29%
